Source: PMC12399198 (Acta Pharmaceutica Sinica. B, 2025)
Peptide text beside a SMILES is read from it. * marks the point of attachment. Cbz = O=C(OCc1ccccc1)*

How the values were obtained:
[1] = biological target: Keap1 (Homo sapiens, UniProt Q14145); test: Keap1 degradation in MDA-MB-231 cells; type: cell-based; details: 24 h, dose-dependent
[2] = test system: OVA-induced AR mouse model; test: OVA-induced AR mouse model; type: in vivo; details: OVA-induced AR mice
Method in brief: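 Male C57BL/6 mice, 6 weeks old, sensitised i.p. with OVA/alum (1:1) weekly for 3 weeks. Then challenged i.n. with OVA 2 mg/20 µL daily for 7 days. Test compound given i.n. at 0, 5, 10 or 20 mg/kg in 5% DMSO/45% PEG400/50% PBS, once daily, 6 h before each challenge; dexamethasone 1 mg/kg as reference. Sneezes and nasal rubs counted blinded for 10 min, starting 10 min after challenge; n = 8.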

Chain of Keap1 (Q14145 whole entry): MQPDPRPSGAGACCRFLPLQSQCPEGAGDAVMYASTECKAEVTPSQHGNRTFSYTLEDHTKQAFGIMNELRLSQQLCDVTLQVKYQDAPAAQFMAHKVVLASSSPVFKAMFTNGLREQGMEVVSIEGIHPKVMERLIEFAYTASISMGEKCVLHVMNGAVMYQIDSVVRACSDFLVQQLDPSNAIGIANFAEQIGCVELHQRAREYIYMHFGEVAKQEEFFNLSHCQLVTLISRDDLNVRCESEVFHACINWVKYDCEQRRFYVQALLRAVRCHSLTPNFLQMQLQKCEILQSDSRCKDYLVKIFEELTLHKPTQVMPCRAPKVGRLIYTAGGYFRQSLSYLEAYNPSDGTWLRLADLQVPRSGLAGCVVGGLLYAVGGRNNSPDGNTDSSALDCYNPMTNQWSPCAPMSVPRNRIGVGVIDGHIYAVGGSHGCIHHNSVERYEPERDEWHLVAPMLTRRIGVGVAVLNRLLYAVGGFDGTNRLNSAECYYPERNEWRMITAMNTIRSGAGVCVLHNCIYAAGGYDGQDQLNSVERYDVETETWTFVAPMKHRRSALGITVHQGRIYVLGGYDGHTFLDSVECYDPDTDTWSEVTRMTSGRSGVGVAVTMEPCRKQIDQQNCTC

| effect on Keap1 levels [1] | SMILES | allergic nasal symptoms (number of nasal rubbing and sneezing every 10 min) ([2]; i.n. daily for 7 days, 8 at 5, 10, 20 mg/kg, DEX 1 mg/kg) | CD45+ cells in nasal mucosa (IHC staining) ([2]; DEX or high dose of 8) | eosinophil infiltration within the nasal mucosa (Giemsa staining) ([2]; DEX or high dose of 8) |
| --- | --- | --- | --- | --- |
| decreasing Keap1 levels | CC(C)C[C@@H](C=O)NC(=O)[C@H](CC(C)C)NC(=O)[C@H](CC(C)C)NC(=O)OCc1ccccc1 [MG132] (Cbz-Leu-Leu-Leu-aldehyde) | – | – | – |
| – | C[C@@H]1C[C@H]2[C@@H]3CCC4=CC(=O)C=C[C@]4(C)[C@@]3(F)[C@@H](O)C[C@]2(C)[C@@]1(O)C(=O)CO [DEX, Dexamethasone] | decreased | reduced | significantly reduced |
